What is called MIC is the lowest concentration found to suppress growth. By IC50 is commonly meant the concentration that gives 50% inhibition.

This note sets out measurements from ChEMBL document CHEMBL3421570, “Combinatorial Libraries As a Tool for the Discovery of Novel, Broad-Spectrum Antibacterial Agents Targeting the ESKAPE Pathogens” (J Med Chem, 2015).

In brackets after ≈: the same amount, converted by molar mass. Activity calls are given as the source filed them. No cut-off for these calls is given here.

The subject of series [1] is Enterococcus faecium. Kind of series: Antimicrobial activity against Enterococcus faecium assessed as inhibition of microbial growth at 45 uM after 24 hrs. The series is classed as functional, organism-based. In outline:
(§1)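 Broth microdilution single-concentration read: overnight cultures diluted 1:1000, compound in DMF (≤2.0%) added, 37°C for 24 h, growth inhibition scored visually by lack of turbidity; triplicate. Gram-positives grown in TSB, Gram-negatives in LB.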

Series [2] relates to Staphylococcus aureus. Kind of series: Antimicrobial activity against Staphylococcus aureus assessed as inhibition of microbial growth at 45 uM after 24 hrs. The class given is functional, organism-based. In outline: as §1
Series [3] has as its system Klebsiella pneumoniae. Briefly: Antimicrobial activity against Klebsiella pneumoniae assessed as inhibition of microbial growth at 45 uM after 24 hrs. The class given is functional, organism-based. In outline:
as §1

For series [4], the system named is Acinetobacter baumannii. Briefly: Antimicrobial activity against Acinetobacter baumannii assessed as inhibition of microbial growth at 45 uM after 24 hrs. The class given is functional, organism-based. The method in brief:
as §1

Series [5] relates to Pseudomonas aeruginosa. Briefly: Antimicrobial activity against Pseudomonas aeruginosa assessed as inhibition of microbial growth at 45 uM after 24 hrs. The series is classed as functional, organism-based. The method in brief:
as §1

Series [6] has as its system Enterobacter cloacae. Kind of series: Antimicrobial activity against Enterobacter cloacae assessed as inhibition of microbial growth at 45 uM after 24 hrs. The series is classed as functional, organism-based. In outline:
as §1

For series [7], the system named is Enterococcus faecium. Briefly: Antimicrobial activity against Enterococcus faecium assessed as inhibition of microbial growth after 24 hrs. The class given is functional. In outline:
(§2)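 Broth microdilution against multidrug-resistant clinical ESKAPE isolates. Overnight cultures (TSB for Gram-positives, LB for Gram-negatives) diluted 1:1000 in fresh medium, compound in DMF (≤2.0% DMF) added at decreasing concentrations, 37°C.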

Series [8] relates to Staphylococcus aureus. Briefly: Antimicrobial activity against Staphylococcus aureus assessed as inhibition of microbial growth after 24 hrs. The class given is functional. In outline: as §2
In series [9] the test system is Klebsiella pneumoniae. Kind of series: Antimicrobial activity against Klebsiella pneumoniae assessed as inhibition of microbial growth after 24 hrs. The class given is functional. In outline: as §2
Series [10] relates to Acinetobacter baumannii. Briefly: Antimicrobial activity against Acinetobacter baumannii assessed as inhibition of microbial growth after 24 hrs. The class given is functional. The method in brief: as §2
In series [11] the test system is Pseudomonas aeruginosa. Kind of series: Antimicrobial activity against Pseudomonas aeruginosa assessed as inhibition of microbial growth after 24 hrs. The class given is functional. In outline: as §2
Series [12] relates to Enterobacter cloacae. Kind of series: Antimicrobial activity against Enterobacter cloacae assessed as inhibition of microbial growth after 24 hrs. The series is classed as functional. In outline: as §2
In series [13] the test system is Enterococcus faecium. Kind of series: Bactericidal activity against Enterococcus faecium after 24 hrs. The class given is functional.
Series [14] concerns Klebsiella pneumoniae. Briefly: Bactericidal activity against Klebsiella pneumoniae after 24 hrs. The class given is functional.
Series [15] relates to Acinetobacter baumannii. Briefly: Bactericidal activity against Acinetobacter baumannii after 24 hrs. The class given is functional.
In series [16] the test system is Pseudomonas aeruginosa. Kind of series: Bactericidal activity against Pseudomonas aeruginosa after 24 hrs. The class given is functional.
The subject of series [17] is Enterobacter cloacae. Kind of series: Bactericidal activity against Enterobacter cloacae after 24 hrs. The series is classed as functional.
Series [18] relates to Staphylococcus aureus. Briefly: Effect on bacterial density of methicillin-resistant Staphylococcus aureus at MIC measured over 2 hrs period by time kill assay. The class given is functional, organism-based.
For series [19], the system named is Staphylococcus aureus. Kind of series: Bactericidal activity against methicillin-resistant Staphylococcus aureus assessed as cell survival recovery at MIC measured after drug wash out after 120 mins by time kill assay. The series is classed as functional. In outline: (§3)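 MRSA from stationary phase was regrown 3 h in TSB and seeded at OD600 0.5. […] After 120 min, cells were centrifuged and washed, serially diluted and plated for CFU. Percent recovery is relative to no-drug controls.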

The subject of series [20] is Staphylococcus aureus. Kind of series: Bactericidal activity against methicillin-resistant Staphylococcus aureus at MIC measured after drug wash out after 120 mins by time kill assay. The class given is functional. In outline: as §3
In series [21] the test system is Enterococcus faecium. Briefly: Antibiofilm activity against Enterococcus faecium incubated for 24 hrs followed by biofilm resuspension in PBS and measured after 24 hrs. The series is classed as functional. In outline:
(§4)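 Biofilms grown 24 h in 96-well plates from overnight cultures standardized to OD600 0.5 in fresh medium (human serum only for S. aureus; TSB for Gram-positives, LB for Gram-negatives). Medium then replaced with fresh medium containing a concentration range above and below MIC, 37°C overnight. After 24 h biofilm resuspended in PBS, serially diluted, plated in duplicate, CFU counted after 24 h at 37°C. Activity relative to untreated; three technical replicates; MBEC50 reported.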

In series [22] the test system is Staphylococcus aureus. Briefly: Antibiofilm activity against Staphylococcus aureus incubated for 24 hrs followed by biofilm resuspension in PBS and measured after 24 hrs. The series is classed as functional. In outline:
as §4

Series [23] concerns Klebsiella pneumoniae. Briefly: Antibiofilm activity against Klebsiella pneumoniae incubated for 24 hrs followed by biofilm resuspension in PBS and measured after 24 hrs. The series is classed as functional. The method in brief: as §4
Series [24] relates to Acinetobacter baumannii. Kind of series: Antibiofilm activity against Acinetobacter baumannii incubated for 24 hrs followed by biofilm resuspension in PBS and measured after 24 hrs. The series is classed as functional. In outline:
as §4

Series [25] has as its system Pseudomonas aeruginosa. Kind of series: Antibiofilm activity against Pseudomonas aeruginosa incubated for 24 hrs followed by biofilm resuspension in PBS and measured after 24 hrs. The series is classed as functional. The method in brief: as §4
Series [26] deals with Enterobacter cloacae. Kind of series: Antibiofilm activity against Enterobacter cloacae incubated for 24 hrs followed by biofilm resuspension in PBS and measured after 24 hrs. The series is classed as functional. The method in brief: as §4
The test system of the next series is A549. Briefly: Cytotoxicity against human A549 cells after 48 hrs by MTT assay. The series is classed as cell-based. Particulars: A549, 48 h. In outline: (§5)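 A549 cells grown in F-12K with L-glutamine, 10% FBS, 1% penicillin-streptomycin, seeded at 1.0 × 10^5 ml−1, allowed to adhere 24 h (37°C, 5% CO2), then exposed to compound in 45% w/v (2-hydroxypropyl)-β-cyclodextrin vehicle for 48 h. MTT 4 h, formazan solubilized in DMSO, absorbance 540 nm. Percent recovery versus vehicle-only; IC50 derived; at least three independent experiments.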

The nature of series [27]: Selectivity index, ratio of IC50 for human A549 cells to MIC for Enterococcus faecium.
A short description of series [28]: Selectivity index, ratio of IC50 for human A549 cells to MIC for Staphylococcus aureus.
Series [29] in a line: Selectivity index, ratio of IC50 for human A549 cells to MIC for Klebsiella pneumoniae.
The nature of series [30]: Selectivity index, ratio of IC50 for human A549 cells to MIC for Acinetobacter baumannii.
The nature of series [31]: Selectivity index, ratio of IC50 for human A549 cells to MIC for Pseudomonas aeruginosa.
Series [32] can be described thus: Selectivity index, ratio of IC50 for human A549 cells to MIC for Enterobacter cloacae.
Series [33] in a line: Cytotoxicity against human A549 cells assessed as cell viability recovery up to 100 uM after 48 hrs by MTT assay. The class given is cell-based. Particulars: read-out: Activity. The method in brief:
as §5
On the technique in general: Formazan colour is commonly taken as a measure of viable cells.

A short description of series [34]: Cytotoxicity against human A549 cells assessed as cell viability recovery at 225 uM after 48 hrs by MTT assay. The class given is cell-based. Particulars: read-out: Activity. The method in brief: as §5
Series [35] can be described thus: Induction of hemolysis in human RBC at 10 uM incubated for 15 mins. The class given is cell-based, Erythrocyte. The conditions noted are these: red blood cells, read-out: Activity. In outline: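 Human RBCs from whole blood, resuspended 20% v/v in HA buffer (NaCl, CaCl2), compound 10 μM, 15 min at 37°C. Centrifuged 5,500 g for 1 min, supernatant OD543 read. Percent hemolysis against DMF vehicle (0%) and 1.0% Triton X-100 (100%); triplicate.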

The subject of series [36] is Enterococcus faecium. Kind of series: Induction of spontaneous mutation in Enterococcus faecium at 2 to 10 MIC. The class given is functional, organism-based.
The subject of series [37] is Staphylococcus aureus. Briefly: Induction of spontaneous mutation in Staphylococcus aureus at 2 to 10 MIC. The series is classed as functional, organism-based.
Series [38] concerns Klebsiella pneumoniae. Briefly: Induction of spontaneous mutation in Klebsiella pneumoniae at 2 to 10 MIC. The class given is functional, organism-based.
Series [39] deals with Acinetobacter baumannii. Kind of series: Induction of spontaneous mutation in Acinetobacter baumannii at 2 to 10 MIC. The series is classed as functional, organism-based.
The test system of series [40] is Pseudomonas aeruginosa. Kind of series: Induction of spontaneous mutation in Pseudomonas aeruginosa at 2 to 10 MIC. The class given is functional, organism-based. The conditions noted are these: 2 to 10 x MIC.
For series [41], the system named is Enterobacter cloacae. Kind of series: Induction of spontaneous mutation in Enterobacter cloacae at 2 to 10 MIC. The class given is functional, organism-based.
The test system of series [42] is Staphylococcus aureus. Briefly: Ratio of MIC for Staphylococcus aureus measured after 8 cycle passage to MIC for wild type Staphylococcus aureus. The series is classed as functional.
Series [43] has as its system Klebsiella pneumoniae. Briefly: Ratio of MIC for Klebsiella pneumoniae measured after 8 cycle passage to MIC for wild type Klebsiella pneumoniae. The series is classed as functional.
For series [44], the system named is Acinetobacter baumannii. Briefly: Ratio of MIC for Acinetobacter baumannii measured after 8 cycle passage to MIC for wild type Acinetobacter baumannii. The class given is functional.
The test system of series [45] is Enterobacter cloacae. Briefly: Ratio of MIC for Enterobacter cloacae measured after 8 cycle passage to MIC for wild type Enterobacter cloacae. The class given is functional.
In series [46] the test system is Staphylococcus aureus. Kind of series: Antimicrobial activity against Staphylococcus aureus USA300 strain FPR3757 infected in mouse model of lethal peritonitis assessed as mouse survival at 2 uM, im dosed 1 hr post infection and measured after 5 days post infection. The series is classed as functional, organism-based. In outline:
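Mice, six per group, infected i.p. with 1 × 10^8 CFU ml−1 S. aureus USA300 FPR3757 in PBS with 5% mucin. Compound given i.m. at 2 μM 1 h later; vehicle 45% w/v (2-hydroxypropyl)-β-cyclodextrin in water i.v.; vancomycin i.v. as control. Monitored twice daily for 5 days, pre-moribund animals euthanized. Survival compared by log-rank test.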

The subject of series [47] is Pseudomonas aeruginosa. Briefly: Antimicrobial activity against Pseudomonas aeruginosa assessed as inhibition of microbial growth at 100 uM after 24 hrs. The series is classed as functional, organism-based. In outline:
as §1

Regarding `CCCC[C@H]1CN(CCCC[C@H]2CNC(=N)N2CCc2cccc(C(F)(F)F)c2)C(=N)N1CCCCC1CCCCC1`, the “growth inhibition (GI)” value with Enterococcus faecium [1], in the series on Staphylococcus aureus [2], with Klebsiella pneumoniae [3], in the series on Acinetobacter baumannii [4], with Pseudomonas aeruginosa [5] and in the series with Enterobacter cloacae [6] was “Active” in each case. In addition, the minimal inhibitory concentration (MIC) with Enterococcus faecium [7], in the series on Staphylococcus aureus [8], with Klebsiella pneumoniae [9], with Acinetobacter baumannii [10], in the series with Pseudomonas aeruginosa [11] and in the series with Enterobacter cloacae [12] was 1.5 µM in each case. Moreover, the MBC90 in the series with Enterococcus faecium [13] was 1.7 µM (≈ 1 µg/mL); in the series with Klebsiella pneumoniae [14], 4 µM (≈ 2.36 µg/mL); in the series on Acinetobacter baumannii [15], 2.8 µM (≈ 1.65 µg/mL); against Pseudomonas aeruginosa [16], 2.3 µM (≈ 1.36 µg/mL); in the series on Enterobacter cloacae [17] it was 4.1 µM (≈ 2.42 µg/mL). The outcome in the series with Staphylococcus aureus [18], in the series with Enterococcus faecium [36], in the series on Staphylococcus aureus [37], with Klebsiella pneumoniae [38], in the series on Acinetobacter baumannii [39] and with Pseudomonas aeruginosa [40] was inactive. In addition, in the series with Enterobacter cloacae [41], the outcome was inactive. Also, the Survival with Staphylococcus aureus [19] was found to be 0.2%. In addition, in the series with Staphylococcus aureus [20], the “fold change (FC)” value was 2.5. Further, the MBEC50 in the series on Enterococcus faecium [21] stood at 29 µM; in the series with Staphylococcus aureus [22] it was 2.2 µM; in the series with Klebsiella pneumoniae [23], 4.7 µM; with Acinetobacter baumannii [24], 16 µM; in the series on Pseudomonas aeruginosa [25] it was 31 µM; with Enterobacter cloacae [26], 13 µM. Also, in the series with A549, the half-maximal inhibitory concentration (IC50) worked out at 125 µM. Also, the “Selectivity Index” value in [27], in series [28], in series [29], in series [30], in [31] and in series [32] was 82 in each case. In [33], the viability at 48 h is more than 65%. The viability at 48 h, 225 µM in series [34] was more than 50%. Also, the hemolysis at 0.25 h, 10 µM in series [35] is 0.34%. Moreover, the Ratio in the series with Staphylococcus aureus [42] is 2; in the series with Klebsiella pneumoniae [43], “<=8”; in the series on Acinetobacter baumannii [44], “<=8”; with Enterobacter cloacae [45], “<=8”. The result in the series with Staphylococcus aureus [46] was Active.
Regarding `COC(=O)[C@H]1[C@H]2C[C@@H]3c4[nH]c5cc(OC)ccc5c4CCN3C[C@H]2C[C@@H](OC(=O)c2cc(OC)c(OC)c(OC)c2)[C@@H]1OC`, the “growth inhibition (GI)” value in the series with Pseudomonas aeruginosa [47] was “inactive”.
